High-throughput results: PubChem, several laboratories
PG9 binder – small molecules binding HIV-1 gp120 antibody PG9; 360,000 tested, 0.43% active; inhibition, % at 6.7 µM; TR-FRET gp120-PG9 antibody binding; in the data active = inhibition above about 8.5%
NR1D1 modulator – Rev-erb alpha (human) modulation | P20393 | Rev-erbα–FITC-DNA binding, fluorescence polarization, 90 min | activity, % at 10 µM | 370,000 tested, 0.79% active;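 active = activity above about 14%, limit read from the data; passing the limit was not always enough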
Target sequence (P20393 whole entry, looked up): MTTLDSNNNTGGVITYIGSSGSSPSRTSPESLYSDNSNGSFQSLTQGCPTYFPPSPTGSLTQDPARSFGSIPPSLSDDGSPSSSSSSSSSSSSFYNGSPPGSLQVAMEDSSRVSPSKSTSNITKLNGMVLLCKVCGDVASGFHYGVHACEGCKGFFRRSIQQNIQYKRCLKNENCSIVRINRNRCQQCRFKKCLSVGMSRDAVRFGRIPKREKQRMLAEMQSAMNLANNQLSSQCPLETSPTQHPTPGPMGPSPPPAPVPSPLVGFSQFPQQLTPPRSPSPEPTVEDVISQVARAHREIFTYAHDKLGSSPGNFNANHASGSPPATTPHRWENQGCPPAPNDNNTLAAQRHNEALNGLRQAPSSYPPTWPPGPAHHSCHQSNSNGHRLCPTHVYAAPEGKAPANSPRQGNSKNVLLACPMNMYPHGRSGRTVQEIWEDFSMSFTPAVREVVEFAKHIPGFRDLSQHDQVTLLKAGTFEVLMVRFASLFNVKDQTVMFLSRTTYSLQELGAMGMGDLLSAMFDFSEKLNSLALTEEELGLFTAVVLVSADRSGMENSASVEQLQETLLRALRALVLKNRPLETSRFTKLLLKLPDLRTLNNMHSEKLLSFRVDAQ
NR2E3 ag-1 – human photoreceptor-specific nuclear receptor agonism; Q9Y5X4; CHO-S Gal4-NCOR/VP16-NR2E3 two-hybrid, luciferase; inhibition of corepressor binding, % at 3.98 µM; 360,000 tested, 0.35% active; AID 602229;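 active = inhibition above the mean of all tested compounds plus 3 SD, cut at about 70% in these data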;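 note: higher means lower luciferase signal from less NR2E3 corepressor binding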
NR2E3 ag-2 – activates human photoreceptor nuclear receptor NR2E3. Q9Y5X4. GST-NR2E3/biotin-RetCOR TR-FRET, 1536-well. inhibition of corepressor binding, % at 4.78 µM. 320,000 tested, 0.12% active. AID 2300;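 active = percent inhibition above the cutoff of mean plus 3 SD of all tested compounds, set per screening campaign, cut at about 20% in these data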
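Material: NR2E3–RetCOR corepressor complex | Quantity: 1.35 nM GST-tagged NR2E3 final | Schedule: 5 h at 4 °C | Replication: Singlicate compound wells | Reagent: RetCOR corepressor, biotinylated, 7 nM | Controls: Biotin wells as high control, 0.6% DMSO wells as low control | Signal: TR-FRET, Eu(K)-anti-GST donor, streptavidin-D2 acceptor, ex 340, em 617/671 nm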
Numbers stand for hits; 0 = inactive; - = no result given. Shown are actives, neighbours in structure and some others; about 1.4% of the full set was active somewhere.

SMILES	PG9 binder	NR1D1 modulator	NR2E3 ag-1	NR2E3 ag-2
Cn1nc(C(F)(F)F)c(/C=N/OC(=O)c2ccccc2Cl)c1SCc1ccccc1Cl	0	0	72.8	0
Cn1ncc(Cl)c(Oc2ccccc2)c1=O	-	0	0	0
COc1cccc(-c2nn(-c3ccccc3)cc2C(=O)OCC(=O)Nc2ncc(Cl)cc2Cl)c1	0	0	0	0
C=CCOc1cccc(C2/C(=C(\O)c3ccc4c(c3)OCCO4)C(=O)C(=O)N2Cc2cccnc2)c1 (stereo not drawn)	14	0	0	0
COc1ccc2nc(NC(=O)C3CCN(S(=O)(=O)c4cccc5nsnc45)CC3)sc2c1	0	0	0	0
COC(=O)[C@@H](Cc1ccccc1)NC(=O)/C=C/[C@H]1O[C@@H](n2cnc3c(NC(=O)c4ccccc4)ncnc32)[C@H](O)[C@@H]1O	0	0	0	-
Cc1cccc(N2C(=O)c3cccc4cccc(c34)C2=O)c1	0	0	0	0
Cc1cc(/C=C2/SC(=S)N(c3cccc(C(F)(F)F)c3)C2=O)c(C)n1-c1cccnc1	-	-	88	0
CCOC(=O)c1[nH]c2ccc(OC)cc2c1NC(=S)N1CCN(c2ccccn2)CC1	0	0	0	0
COc1ccc(NC(=O)C2Cc3c(-c4ccc(Cl)cc4)ccnc3O2)cn1 (stereo not drawn)	0	0	0	-
Oc1ccc(-c2n[nH]c(C(F)(F)F)c2-c2ccccc2)c(O)c1	0	0	76.3	0
CC(=O)NC(c1ccc(F)c(F)c1)c1nc(-c2cccc(F)c2)cs1 (stereo not drawn)	0	0	0	-
COc1ccc2[nH]c3c4c(ccc3c2c1)C(=O)C=CC4=O	10.5	0	0	-
COC(=O)CC1CCc2cc(C)cc(C(=O)CC(C)C)c2O1 (stereo not drawn)	-	0	-	-
COC(=O)C12C=C3CC(c4ccc(C)s4)=C3C(=O)N1Cc1[nH]c3ccccc3c1C2 (stereo not drawn)	-	0	-	-
N#C/C(=C1/SC[C@@H](c2ccc(Cl)cc2Cl)S1)n1ccnc1	-	0	-	-
Cc1cc(C(C#N)c2ccc(Cl)cc2)c(Cl)cc1NC(=O)c1cc(I)cc(I)c1O (stereo not drawn)	0	0	101.3	0
CCN1CCN(Cc2ccc(NC(=O)c3ccc(C)c(NC(=O)c4cncc(-c5cccs5)c4)c3)cc2C(F)(F)F)CC1	-	-	82.5	-
O=[N+]([O-])c1cc(Cl)c2cccnc2c1O	0	0	102	0
C[C@]12CCC3c4ccc(O)cc4CCC3C1CC[C@@H]2O (stereo partly drawn)	-	0	-	-
CC(COc1ccccc1)NC(C)[C@H](O)c1ccc(O)cc1 (stereo partly drawn)	-	0	-	-
COc1ccc(OC)c(S(=O)(=O)N2CCCC(C(=O)N3CCN(Cc4ccccc4)CC3)C2)c1 (stereo not drawn)	-	0	-	-
CC(=O)c1cccc(NS(=O)(=O)c2ccc(C(=O)Nc3ccccc3)cc2)c1	0	0	75.0	0
Cc1cc(C)n2c(Nc3c(C)cccc3C)c(-c3ccccn3)nc2n1	0	0	0	-
COc1ccc([C@H]2CC(=O)C=C(c3ccnc4ccc(Cl)cc34)C2)cc1	0	0	89	0
CCn1c(SCC(=O)N/N=C/c2cccc(Oc3ccccc3)c2)nnc1-c1ccccc1	-	0	-	-
C/C=C\C1=C(C(=O)O)N2C(=O)C(NC(=O)C(N)c3ccc(O)cc3)C2SC1 (stereo not drawn)	-	0	-	-
CCOC(=O)C1(C)CCCN(C(=O)c2ccccc2C(F)(F)F)C1 (stereo not drawn)	0	0	0	-
Cc1cccc(Nc2nc(-c3c(C)nc4ccccn34)cs2)c1	0	0	78.1	0
O=[N+]([O-])c1cc([N+](=O)[O-])c2oc(-c3ccccc3)c(Br)c2c1O	-	-	100	-
